From PubChem BioAssay
The entries come from a sample that favours hits as a whole.
MPTP inh: blocks calcium-induced mitochondrial swelling. inhibition, % at 10 µM. hit rate 1.4% among 360,000. isolated mouse mitochondria, Ca2+ swelling absorbance, 30 min. AID 602449;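 active = inhibition of 50% or more, scaled per plate between neutral and stimulator controls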
Lmaj promast: inhibitors of Leishmania major promastigote growth | Leishmania major promastigotes, resazurin fluorescence viability | AID 1063 | hit rate 9% among 200,000 | inhibition, % at 10 µM; in the data active = inhibition above about 50%;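 note: promastigotes grown with compound for 44 hours at 28 °C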
Redox H2O2 prof: compounds producing H2O2 with reducing agent – biochemical, NIH compound library profiling, artefact control for MLSCN library redox annotation, primary screen. activation, % at 10 µM. AID 878. DTT-dependent redox cycling H2O2, phenol red/HRP absorbance; 100% = 100 µM peroxide control, 0% = buffer. hit rate 0.03% among 200,000;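 active = activation of at least 50% relative to the plate's high and low controls in the primary single-dose screen; inactive = activation below 50%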;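 note: compound incubated with DTT at 0.8 mM final as the reducing agent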
T cruzi repl: blocks replication of Trypanosoma cruzi; inhibition, % (test concentration not listed); T. cruzi beta-gal in NIH3T3, luminescence, 90 h; AID 1885; hit rate 1.4% among 300,000;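 active = mean inhibition across valid replicates above about 55%, limit read from the data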;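 note: signal also drops with host cell toxicity which is not excluded here; higher percent means less beta-gal luminescence so fewer parasites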
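Test system: β-gal T. cruzi (Tulahuen C4) inside NIH/3T3 cells / Quantity: 5,000 cells/well / Measured by: luminescence from GalScreen with 0.05% NP40, read after 60 min / Medium: DMEM plus 2% FBS / Measure: parasite load inhibition, % / Reagent: Tulahuen C4 trypomastigotes, 5000/well / Schedule: co-culture of at least 90 h after 3 h attachment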
Hep lipid drop: hepatic lipid droplet formation modulation | hit rate 0.4% among 240,000 | inhibition, % at 6.5 µM | AML12 mouse hepatocytes, oleate lipid droplets, BODIPY imaging;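 active = lipid droplet intensity inhibited by at least 50%, with more than 500 cells counted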
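Test system: AML12 hepatocytes (mouse); reagent: oleate loading, 100 µM; dosing: one dose, 6.5 µM compound; incubation: overnight exposure; signal: fluorescence imaging, 20x objective, two fields per well; read-out basis: % inhibition of corrected integrated BODIPY droplet signal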
Of the large screens only hits and unclear results are named; the others gave an inactive call.

Cc1noc(C)c1NC(=O)N(C)C[C@H]1OCCCC[C@@H](C)Oc2ccc(NS(=O)(=O)c3ccccc3)cc2C(=O)N([C@H](C)CO)C[C@@H]1C	none (no result: Lmaj promast, Redox H2O2 prof, T cruzi repl, Hep lipid drop)
COc1ccccc1C1=NN(C(=O)c2ccccc2)C(c2ccc(Br)cc2)C1 (stereo unspecified)	none (no result: Lmaj promast, Redox H2O2 prof)
CCOC(=O)c1c(C)[nH]c(C(=O)N2CCCC(C(=O)c3ccccc3OC)C2)c1C (stereo unspecified)	none (no result: Lmaj promast, Redox H2O2 prof)
CC1(C(=O)N/N=C/c2ccc([N+](=O)[O-])o2)CC1(Br)Br (stereo unspecified)	Lmaj promast 97.6
NC(=O)c1nsc(C(=O)N(c2ccccc2)C(C(=O)NCC2CCCO2)c2cccs2)c1N (stereo unspecified)	Lmaj promast 73
CO/N=C/c1ccc(N2CCN(C(=O)c3ccc(F)cc3)CC2)c([N+](=O)[O-])c1	none
CCOC(=O)CCCCCN(Cc1ccccc1)S(=O)(=O)c1ccc([N+](=O)[O-])cc1	Lmaj promast 97
Cc1cccc(C(=O)NC(=S)NNC(=O)Cc2ccccc2)c1	none
COc1ccccc1NC(=O)COc1cc(Br)c(CNCCCN2CCOCC2)cc1OC	Lmaj promast 55
CC(O/N=C/c1ccccc1OC(F)F)C(=O)Nc1cccc(S(=O)(=O)N2CCOCC2)c1 (stereo unspecified)	Lmaj promast 50.6
COc1cc2c(cc1NC(=O)C(C)OC(=O)/C=C/c1ccc(OC(F)F)cc1)oc1ccccc12 (stereo unspecified)	Lmaj promast 80
CCOC(=O)N1CCC(NC(=O)c2cc3cc4cc(OC)ccc4nc3o2)CC1	none (no result: Hep lipid drop)
CC1CC1C(=O)OCC(=O)NNC(=O)c1ccc([N+](=O)[O-])cc1 (stereo unspecified)	none (no result: Lmaj promast, Redox H2O2 prof, T cruzi repl, Hep lipid drop)
Fc1ccc2c(c1)C(c1ccncc1)=NNC(c1ccc(Cl)cc1)=N2	none (no result: Hep lipid drop)
COC(=O)c1ccc(NC(=O)C2CCCN2C(=O)OCc2ccccc2)cc1 (stereo unspecified)	none (no result: Lmaj promast, Redox H2O2 prof)
CC(C)CNC(=S)NC1CC2CCC(C1)N2Cc1ccccc1 (stereo unspecified)	Lmaj promast 88 (no result: Hep lipid drop)
Cc1c(CCOC(=O)c2cc([N+](=O)[O-])cc([N+](=O)[O-])c2)sc[n+]1CC(=O)c1ccc(Br)cc1	Lmaj promast 100, T cruzi repl 57
CCN(CC)c1ccc(N=Nc2nn(C)c(C)c2[N+](=O)[O-])cc1	Lmaj promast 53.0
CCC1(C)N=C(c2ccc3c(c2)OCO3)CC(c2ccccc2O)N1 (stereo unspecified)	Lmaj promast 95.3
Cc1sc2nc(-c3ccccn3)[nH]c(=O)c2c1-c1ccccc1	Lmaj promast 99 (no result: T cruzi repl)
Cc1ccc(/C=C/S(=O)(=O)NCCC(=O)NCc2ccc(F)cc2)cc1	none (no result: Lmaj promast, Redox H2O2 prof, T cruzi repl, Hep lipid drop)
O=C(Nc1ccccc1Br)C1CC(=O)N(c2ccc3c4c(cccc24)CC3)C1 (stereo unspecified)	Lmaj promast 62
CC(Cc1cccs1)NC(=O)Nc1ccc(Cl)cc1 (stereo unspecified)	none
Cc1onc(C(=O)N2C(C)CCCC2C)c1[N+](=O)[O-] (stereo unspecified)	none
CCOc1ccccc1/C=C(/NC(=O)c1ccccc1)C(=O)N1CCCCC1	none (no result: Lmaj promast, Redox H2O2 prof)
Cc1ccc(-c2cc(C(F)F)n3ncc(C(=O)N4CCN(c5cccc(C)c5C)CC4)c3n2)cc1	Lmaj promast 58
CCOC(=O)c1c(NC(=O)CSc2nnc(-c3c[nH]c4ccccc34)n2C)sc2c1CCCC2	Lmaj promast 51
COc1ccc(-c2nc3ccccc3n2Cc2ccccc2)cc1	Lmaj promast 53.4
Cc1c(CCOC(=O)C23CC4CC(CC(C)(C4)C2)C3)sc[n+]1Cc1ccccc1	Lmaj promast 100.2, T cruzi repl inconclusive (no result: Hep lipid drop)
COc1cc(/C=N/NC(=S)Nc2cccc(S(=O)(=O)N(C)C)c2)ccc1O	Lmaj promast 67
Cc1nc(-n2[nH]c3c(c2=O)CCCC3)[nH]c(=O)c1Cc1ccccc1	Lmaj promast 96, T cruzi repl 69 (no result: Hep lipid drop)
Cc1ccc(C(=O)Oc2ccc(Cl)c3cccnc23)cc1[N+](=O)[O-]	Lmaj promast 98 (no result: Hep lipid drop)
Cc1cc(NC(=O)c2cccs2)n(-c2nc3ccccc3[nH]2)n1	T cruzi repl 58.0
CCOc1ccccc1NC(=O)c1cc(S(=O)(=O)N2CCOCC2)ccc1C	none (no result: Lmaj promast, Redox H2O2 prof)
O=C(CN1C(=O)NC2(CCCC2)C1=O)Nc1cc(S(=O)(=O)N2CCOCC2)ccc1OCC(F)(F)F	none (no result: Lmaj promast, Redox H2O2 prof)
CO/N=C(\Cn1ncc(NC2CCCCC2)c(Br)c1=O)c1ccc(Cl)cc1	none (no result: T cruzi repl)
CCOc1ccc(NC(=S)NC2CC3CCC(C2)N3Cc2ccco2)cc1 (stereo unspecified)	Lmaj promast 68.0
CCN(CC)S(=O)(=O)c1ccc(Cl)c(C(=O)OC)c1	Lmaj promast 61.1
CC(=O)c1ccc(OCCCC(=O)Nc2ccc(C)c(S(=O)(=O)N(C)C)c2)cc1	Lmaj promast 61
CC(Sc1nncn1C)C(=O)Nc1ccc2ccccc2c1 (stereo unspecified)	none (no result: Lmaj promast, Redox H2O2 prof, T cruzi repl, Hep lipid drop)
CCN(CC)CCCC(C)Nc1c2ccc(Cl)cc2nc2ccc(OC)cc12 (stereo unspecified)	none (no result: MPTP inh, Lmaj promast, Redox H2O2 prof, T cruzi repl)
COc1ccc(CCNC(=O)CN(C)S(=O)(=O)c2ccc(OC)cc2)cc1	none (no result: Lmaj promast, Redox H2O2 prof)
c1cncc(-c2nc(NCc3ccco3)c3ccccc3n2)c1	Lmaj promast 77
CCCc1c(Cc2cccc(F)c2)ncn1Cc1cccc(-c2ccccc2)c1	none (no result: Lmaj promast, Redox H2O2 prof, T cruzi repl, Hep lipid drop)
CCC(C)(O)c1[nH]c2ccc(C(=O)OC)cc2c1C (stereo unspecified)	none (no result: Lmaj promast, Redox H2O2 prof)
Oc1cccc2ccc(/C=C/c3cccs3)nc12	Lmaj promast 94
Cc1sc2nc(-c3ccncc3)[nH]c(=O)c2c1-c1ccccc1	none (no result: MPTP inh)
Cc1ccc(-n2c(-c3ccccc3)cc(/C=N/NC(=O)CC#N)c2-c2ccccc2)cc1	T cruzi repl 65 (no result: MPTP inh)
N#Cc1cc2c(nc1Cl)CCCC2	Lmaj promast 73
O=C(Cc1ccc(NC(=O)C2CCCN(C(=O)C3CC3)C2)cc1)Nc1cccc(C(=O)N2CCCCC2)c1 (stereo unspecified)	none (no result: Lmaj promast, Redox H2O2 prof, T cruzi repl, Hep lipid drop)
Cc1ccc(-c2cn(-c3ccc(SC(F)F)cc3)c3[n+]2CCC3)cc1	Lmaj promast 99
COc1cccc(N(C(=O)CCl)C(C(=O)NCCc2ccccc2)c2cccs2)c1 (stereo unspecified)	Lmaj promast 100
O=C(N/N=C/c1ccccn1)c1cccc([N+](=O)[O-])c1	Lmaj promast 77
Cn1cc(Cc2ccc(C(=O)N3CCCCC3)cn2)c2ccccc21	none (no result: Lmaj promast, Redox H2O2 prof, T cruzi repl, Hep lipid drop)
COC(=O)C1=C(O)/C(=C\c2ccc(CNS(=O)(=O)c3ccc(Cl)cc3)o2)N=C1C	Lmaj promast 52.6
Clc1ccc(C2=Nc3cc(Cl)ccc3OC2)cc1	none
Cc1ccccc1S(=O)(=O)Cc1ccc(C(=O)NCCN2CCN(Cc3ccccc3)CC2)o1	T cruzi repl 61
C=CCNc1nc(N)c(C(=O)c2ccc3c(c2)OCO3)s1	Lmaj promast 50 (no result: T cruzi repl, Hep lipid drop)
Cn1cnc2c(cnn2C)c1=N	none (no result: Lmaj promast, Redox H2O2 prof, T cruzi repl, Hep lipid drop)
